Assay results taken from paper PMC9340768 (Journal of Medicinal Chemistry, 2022).
Converted amounts (≈) assume the structure as drawn. Starred links: 1 amine or outer side, 2 acyl side, 3 side chain; linkers in the order of their positions; H or OH if unused. Positions of bridges follow the written chain, without caps; N, C: chain ends. Non-standard residues stand in square brackets, D forms with d. Residues, ends and D or L forms follow the SMILES beside them. TATA = O=C(CC[*:1])N1CN(C(=O)CC[*:2])CN(C(=O)CC[*:3])C1; tBuAla = CC(C)(C)C[C@H](N)C(=O)O; Nle = CCCC[C@H](N)C(=O)O

Key:
[1] = Pharmacokinetics in Sprague-Dawley rats; conditions: rat, in vivo, iv, 2 mg/kg, SD rats, 2 mg/kg IV bolus; for clearance: CL (mL/min/kg); for half-life: t½ (h), terminal half-life
[2] = tested on: human PBMCs cocultured with HT1376; assay: PBMC/HT1376 coculture cytokine secretion assay; type: cell-based; conditions: anti-CD3 stimulated PBMCs with HT1376
In short: (§1)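 Frozen healthy-donor human PBMCs were thawed, washed in PBS with benzonase and resuspended in RPMI with 10% heat-inactivated FBS, HEPES and glutamine. PBMCs (1 × 10^6/mL) were plated with tumor cells (1 × 10^5/mL) at 10:1, stimulated with soluble anti-CD3 OKT3 (100 ng/mL), and given diluted test compound. Incubation was 2 days at 37 °C, 5% CO2. Supernatant IFNγ and IL-2 were measured by Luminex; four-parameter fit, n = 3.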

[3] = tested on: CT26-Nectin-4 tumors; assay: CT26-Nectin-4 syngeneic tumor model; type: in vivo, Balb/c mice; conditions: 1 and 5 mg/kg QD IP
[4] = tested on: Nectin-4; assay: Cross-species binding of the Nectin-4 Bicycle; parameters: species or system mouse, rat, monkey, and human
[5] = tested on: human PBMCs cocultured with MC38-Nectin-4; assay: PBMC/MC38-Nectin-4 coculture cytokine secretion assay; type: cell-based; conditions: anti-CD3 stimulated; IFNγ after 48 h
In short: as §1

[6] = tested on: MC38-Nectin-4 tumors; assay: CIVO intratumoral microdosing pharmacodynamics; type: in vivo, huCD137 C57Bl/6 mice; conditions: 1.85 μM microdose, 24 h, IHC; compared to vehicle or MMAE injection sites
In short: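 C57BL/6J-hCD137 mice bearing subcutaneous MC38-Nectin-4 tumors (around 860 mm3; three mice) were anesthetized and microdosed transcutaneously with the CIVO device. Each 2 μL injection held vehicle (25 mM histidine, 10% sucrose pH 7), 120 μM MMAE or 1.85 μM test compound, plus fluorescent tracking microspheres. Tumors were taken 24 h later, formalin-fixed, paraffin-embedded and stained by fluorescent IHC for CD8, GzB and DAPI. CD8+/GzB+ cells were normalized to total CD8+ cells; one-way ANOVA with Dunnett's post-test.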

[7] = tested on: CD137; assay: Cross-species binding of the CD137 Bicycle; parameters: species or system human and monkey
[8] = Thermodynamic solubility; type: physicochemical; conditions: pH 7.4

CCCC[C@@H]1NC(=O)[C@H](Cc2ccc(O)cc2)NC(=O)[C@@H]2CCCN2C(=O)[C@H](CC(=O)O)NC(=O)[C@H](C)NC(=O)[C@H](Cc2ccccc2)NC(=O)[C@@H]2CSCCC(=O)N3CN(CN(C3)C(=O)CCSC[C@@H](C(=O)N[C@@H](C)C(N)=O)NC1=O)C(=O)CCSC[C@H](NC(C)=O)C(=O)N[C@@H](CC(C)(C)C)C(=O)N1CCC[C@H]1C(=O)N[C@@H](CCC(=O)O)C(=O)N[C@H](CCCCNC(=O)CCc1cn(CCOCCOCCOCCOCCOCCC(=O)N[C@H]3CSCCC(=O)N4CN5CN(C4)C(=O)CCSC[C@H](NC(=O)[C@@H](CC(=O)O)NC(=O)[C@H](Cc4cccc6ccccc46)NC(=O)[C@@H]4CCCN4C3=O)C(=O)N[C@@H](CCSC)C(=O)N[C@@H](CCCCNC(=N)N)C(=O)N[C@@H](CC(=O)O)C(=O)N[C@@H](Cc3c[nH]c4ccccc34)C(=O)N[C@@H](CO)C(=O)N[C@@H]([C@@H](C)O)C(=O)N3CCC[C@H]3C(=O)N3C[C@H](O)C[C@H]3C(=O)N[C@@H](Cc3c[nH]c4ccccc34)C(=O)N[C@H](C(N)=O)CSCCC5=O)nn1)C(=O)N1CCC[C@H]1C(=O)N[C@@H](Cc1ccc(O)cc1)C(=O)N2 [BCY10572]
clearance [1]: 18 mL/min/kg
secretion of proinflammatory cytokines IFNγ and IL-2 [2]: dose-dependent increase
antitumor activity ([3]; huCD137-Balb/c mice): Potent antitumor activity
antitumor activity ([3]; wt Balb/c mice): no BCY10572 antitumor activity

CSCC[C@@H]1NC(=O)[C@@H]2CSCCC(=O)N3CN(CN(C3)C(=O)CCSC[C@H](N)C(=O)N3CCC[C@H]3C(=O)N[C@@H](Cc3cccc4ccccc34)C(=O)N[C@H](CC(=O)O)C(=O)N2)C(=O)CCSC[C@@H](C(N)=O)NC(=O)[C@H](Cc2c[nH]c3ccccc23)NC(=O)[C@@H]2C[C@@H](O)CN2C(=O)[C@@H]2CCCN2C(=O)[C@H]([C@@H](C)O)NC(=O)[C@H](CO)NC(=O)[C@H](Cc2c[nH]c3ccccc23)NC(=O)[C@H](CC(=O)O)NC(=O)[C@H](CCCCNC(=N)N)NC1=O [BCY8116]
species cross-reactivity of binding to Nectin-4 [4]: binds to mouse, rat, monkey, and human Nectin-4

CCCC[C@@H]1NC(=O)[C@H](Cc2ccc(O)cc2)NC(=O)[C@@H]2CCCN2C(=O)[C@H](CC(=O)O)NC(=O)[C@H](C)NC(=O)[C@H](Cc2ccccc2)NC(=O)[C@@H]2CSCCC(=O)N3CN(CN(C3)C(=O)CCSC[C@@H](C(=O)N[C@@H](C)C(N)=O)NC1=O)C(=O)CCSC[C@H](NC(=O)[C@H](C)NC(C)=O)C(=O)N[C@@H]([C@@H](C)CC)C(=O)N[C@@H](CCC(=O)O)C(=O)N[C@@H](CCC(=O)O)C(=O)N[C@H](CCCCNC(=O)CCc1cn(CCOCCOCCOCCN(CCOCCOCCOCCC(=O)N[C@H]3CSCCC(=O)N4CN5CN(C4)C(=O)CCSC[C@H](NC(=O)[C@@H](CC(=O)O)NC(=O)[C@H](Cc4cccc6ccccc46)NC(=O)[C@@H]4CCCN4C3=O)C(=O)N[C@@H](CCSC)C(=O)N[C@@H](CCCCNC(=N)N)C(=O)N[C@@H](CC(=O)O)C(=O)N[C@@H](Cc3c[nH]c4ccccc34)C(=O)N[C@@H](CO)C(=O)N[C@@H]([C@@H](C)O)C(=O)N3CCC[C@H]3C(=O)N3C[C@H](O)C[C@H]3C(=O)N[C@@H](Cc3c[nH]c4ccccc34)C(=O)N[C@H](C(N)=O)CSCCC5=O)CCOCCOCCOCCn3cc(CCC(=O)NCCCC[C@H]4NC(=O)[C@H](CCC(=O)O)NC(=O)[C@H](CCC(=O)O)NC(=O)[C@H]([C@@H](C)CC)NC(=O)[C@@H](NC(=O)[C@H](C)NC(C)=O)CSCCC(=O)N5CN6CN(C5)C(=O)CCSC[C@H](NC(=O)[C@H](Cc5ccc(O)cc5)NC(=O)[C@H](CCC(N)=O)NC4=O)C(=O)N[C@@H](Cc4ccccc4)C(=O)N[C@@H](C)C(=O)N[C@@H](CC(=O)O)C(=O)N4CCC[C@H]4C(=O)N[C@@H](Cc4ccc(O)cc4)C(=O)N[C@@H](CCCC)C(=O)N[C@H](C(=O)N[C@@H](C)C(N)=O)CSCCC6=O)nn3)nn1)C(=O)N[C@@H](CCC(N)=O)C(=O)N[C@@H](Cc1ccc(O)cc1)C(=O)N2 [BCY11864]
half-life [1]: 0.95 h
secretion of proinflammatory cytokines IFNγ and IL-2 [2]: dose-dependent increase
functional activity in PBMCs cocultured with MC38-Nectin-4 [5]: functionally active
proportion of CD8+/GzB+ double positive cells of total CD8+ cells [6]: increase

CCCC[C@@H]1NC(=O)[C@H](Cc2ccc(O)cc2)NC(=O)[C@@H]2CCCN2C(=O)[C@H](CC(=O)O)NC(=O)[C@H](C)NC(=O)[C@H](Cc2ccccc2)NC(=O)[C@@H]2CSCCC(=O)N3CN(CN(C3)C(=O)CCSC[C@@H](C(=O)N[C@@H](C)C(N)=O)NC1=O)C(=O)CCSC[C@H](NC(C)=O)C(=O)N[C@@H](CC(C)(C)C)C(=O)N1CCC[C@H]1C(=O)N[C@@H](CCC(=O)O)C(=O)N[C@H](CCCCN)C(=O)N1CCC[C@H]1C(=O)N[C@@H](Cc1ccc(O)cc1)C(=O)N2 [BCY8928] (Ac-C[tBuAla]PE[dK]PYCFADPY[Nle]CA-NH2; linker 1-8-15 via TATA)
species cross-reactivity of binding to CD137 [7]: binds only to human and monkey CD137

CCCC[C@@H]1NC(=O)[C@H](Cc2ccc(O)cc2)NC(=O)[C@@H]2CCCN2C(=O)[C@H](CC(=O)O)NC(=O)[C@H](C)NC(=O)[C@H](Cc2ccccc2)NC(=O)[C@@H]2CSCCC(=O)N3CN(CN(C3)C(=O)CCSC[C@@H](C(N)=O)NC1=O)C(=O)CCSCCC(=O)N[C@@H](CC(C)(C)C)C(=O)N1CCC[C@H]1C(=O)N[C@@H](CCC(=O)O)C(=O)N[C@H](CCCCNC(=O)CCc1cn(CCOCCOCCOCCN(CCOCCOCCOCCC(=O)N[C@H]3CSCCC(=O)N4CN5CN(C4)C(=O)CCSC[C@H](NC(=O)[C@@H](CC(=O)O)NC(=O)[C@H](Cc4cccc6ccccc46)NC(=O)[C@@H]4CCCN4C3=O)C(=O)N[C@@H](CCSC)C(=O)N[C@@H](CCCCNC(=N)N)C(=O)N[C@@H](CC(=O)O)C(=O)N[C@@H](Cc3c[nH]c4ccccc34)C(=O)N[C@@H](CO)C(=O)N[C@@H]([C@@H](C)O)C(=O)N3CCC[C@H]3C(=O)N3C[C@H](O)C[C@H]3C(=O)N[C@@H](Cc3c[nH]c4ccccc34)C(=O)N[C@H](C(N)=O)CSCCC5=O)CCOCCOCCOCCn3cc(CCC(=O)NCCCC[C@H]4NC(=O)[C@H](CCC(=O)O)NC(=O)[C@@H]5CCCN5C(=O)[C@H](CC(C)(C)C)NC(=O)CCSCCC(=O)N5CN6CN(C5)C(=O)CCSC[C@H](NC(=O)[C@H](Cc5ccc(O)cc5)NC(=O)[C@@H]5CCCN5C4=O)C(=O)N[C@@H](Cc4ccccc4)C(=O)N[C@@H](C)C(=O)N[C@@H](CC(=O)O)C(=O)N4CCC[C@H]4C(=O)N[C@@H](Cc4ccc(O)cc4)C(=O)N[C@@H](CCCC)C(=O)N[C@H](C(N)=O)CSCCC6=O)nn3)nn1)C(=O)N1CCC[C@H]1C(=O)N[C@@H](Cc1ccc(O)cc1)C(=O)N2 [BCY12587]
clearance [1]: 4.5 mL/min/kg
half-life [1]: 17 h
secretion of proinflammatory cytokines IFNγ and IL-2 [2]: dose-dependent increase
solubility thermodynamic [8]: 3100 µg/mL (≈ 446 µM)
